The values below come from PubChem BioAssay.

The nature of assay [1]: inhibitors of TNFa-induced NFkB p65 translocation, primary screen, imaging, HUVEC, MLSMR starter and 10KST1 sets (AID 438).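 Further: compound added about 3h40 before a 20 min TNFalpha stimulation.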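 On inhibition: signal is the nuclear over cytoplasmic p65 intensity ratio per well.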 Particulars: HUVEC TNFa-induced p65 nuclear translocation; cell count: measured here: nuclei count (cytotoxicity indicator), at 2.08 µM; inhibition: at 2 µM, stronger effect = higher value, 0% TNFa-plus-vehicle, 100% no-TNFa wells.
A short description of assay [2]: inhibitors of mutant huntingtin aggregation, primary screen, imaging, exon1htt(103Q)mCFP cells, high-content imaging (AID 483;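 active means visual image review flags a hit and inhibition of aggregation exceeds 20%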;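 further: compound exposure lasted 3 days before fixation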;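 on nuclei count: percent of the per-plate median nuclei count of sample wells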). Particulars: exon1htt(103Q)mCFP cell line, aggregate imaging, at 2 µM; inhibition of aggregation: stronger effect = higher value; nuclei count: measured here: cell count, toxicity.
Assay [3] in a line: inhibitors of E-selectin induction by TNFa, primary screen, imaging, HUVEC, immunofluorescence, MLSMR starter and 10KST1 sets (AID 487;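 active means visually confirmed hit in the image check and inhibition above 20%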;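 on inhibition: signal is fraction of cell area covered by stained E-selectin grains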;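 on nuclei count: 100% = median nuclei count of all wells on the same plate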). Particulars: HUVEC TNFalpha-induced E-selectin immunofluorescence imaging, at 2 µM; inhibition: stronger effect = higher value; nuclei count: measured here: cell number, toxicity.
In assay [4] the target is Voltage-gated potassium channel subunit beta-2 (Rattus norvegicus) (UniProt P62483). As to the kind of experiment: KvBeta enzyme negative modulators, primary screen, biochemical, NADPH fluorescence (AID 622;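 active means fluorescence slope higher than the sample average by over 3 SD, cut at about -0.22 in these data, passing the limit was not always enough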;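 further: slope of raw intensity against log time taken from 70 to 1610 s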). The conditions noted are these: recombinant KvBeta, 4-cyanobenzaldehyde reduction, at 10 µM, stronger effect = higher value.
Voltage-gated potassium channel subunit beta-2 (Rattus norvegicus), sequence (P62483 whole entry, looked up): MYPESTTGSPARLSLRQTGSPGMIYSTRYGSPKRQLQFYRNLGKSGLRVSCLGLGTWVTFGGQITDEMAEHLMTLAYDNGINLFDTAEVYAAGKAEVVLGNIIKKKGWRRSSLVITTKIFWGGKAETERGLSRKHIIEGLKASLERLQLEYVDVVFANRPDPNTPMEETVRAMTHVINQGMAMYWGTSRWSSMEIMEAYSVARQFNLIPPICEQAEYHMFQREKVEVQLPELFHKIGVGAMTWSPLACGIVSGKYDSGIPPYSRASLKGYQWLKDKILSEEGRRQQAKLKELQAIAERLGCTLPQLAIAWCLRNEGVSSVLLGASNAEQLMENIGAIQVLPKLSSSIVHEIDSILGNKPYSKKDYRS
The target is the same in assay [5]. The experiment in a line: KvBeta positive modulators, primary screen, biochemical, NADPH fluorescence (AID 623;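 active means NADPH fluorescence slope more negative than the mean of all samples by about 3 SD, 99.7% confidence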;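 further: fluorescence intensity change per second fitted from 20 to 320 s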). Particulars: Recombinant KvBeta, NADPH fluorescence decrease slope, 10 min; at 10 µM; stronger effect = lower value.
For assay [6], the target named is Muscarinic acetylcholine receptor M4 (Homo sapiens) (UniProt P08173). As to the kind of experiment: compounds altering M4/GIRK thallium flux, either direction, primary screen, M4 allosteric agonist project, cell-based, HEK293 M4/GIRK, BTC-AM (AID 625;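 active means fluorescence slope after compound addition differing from the mean of all tested samples at 99.7% confidence, mostly higher but some lower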;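 further: thallium influx through GIRK channels coupled to M4 in HEK293 cells with BTC-AM dye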). Particulars: at 10 µM, actives lie on both sides. In short, it runs like this:
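System: HEK293 cells with M4 receptor and GIRK channels | Incubation: Cells overnight at 37 °C, BTC-AM loading 1 h, reads 2 min total | Technique: Kinetic BTC-AM fluorescence sampled at 1 Hz, 10 s pre-addition baseline | Measure: Post-addition slope, 15–24 s, of baseline-normalized fluorescence | Control set: Carbachol positive, DMSO negative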

The nature of assay [7]: inhibitors of Sendai virus-induced IRF3 signaling, primary screen, TLR/RLR signaling modifier project, cell-based, Sendai virus stimulus, luciferase, 10K MLSCN set (AID 602276;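 active means inhibition at or above 50% at 10 µM; inactive means inhibition below 50%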;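 further: firefly luciferase from ISG56 promoter only with Renilla not read in this screen; 0% = Sendai virus plus DMSO and 100% = medium plus DMSO without virus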). Particulars: HEK293 RL24 IRF3 luciferase reporter, at 10 µM, stronger effect = higher value.
A short description of assay [8]: inhibitors of poly I:C-induced TLR3 signaling, primary screen, cell-based, poly I:C stimulus, luciferase, 10K MLSCN set (AID 602277;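 active means inhibition of the reporter signal at or above 50%; inactive means inhibition below 50%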). The conditions noted are these: HEK293-TLR3 RL24 IRF3 luciferase reporter, at 10 µM, stronger effect = higher value.

Activity calls are given as the source filed them.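 How the source made its calls, unless noted: active means inhibition above 20% together with a positive visual image hit; inconclusive means visual image hit but inhibition not above 20%; inactive means no visual image hit.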

Muscarinic acetylcholine receptor M4 (Homo sapiens), sequence (P08173 whole entry, looked up): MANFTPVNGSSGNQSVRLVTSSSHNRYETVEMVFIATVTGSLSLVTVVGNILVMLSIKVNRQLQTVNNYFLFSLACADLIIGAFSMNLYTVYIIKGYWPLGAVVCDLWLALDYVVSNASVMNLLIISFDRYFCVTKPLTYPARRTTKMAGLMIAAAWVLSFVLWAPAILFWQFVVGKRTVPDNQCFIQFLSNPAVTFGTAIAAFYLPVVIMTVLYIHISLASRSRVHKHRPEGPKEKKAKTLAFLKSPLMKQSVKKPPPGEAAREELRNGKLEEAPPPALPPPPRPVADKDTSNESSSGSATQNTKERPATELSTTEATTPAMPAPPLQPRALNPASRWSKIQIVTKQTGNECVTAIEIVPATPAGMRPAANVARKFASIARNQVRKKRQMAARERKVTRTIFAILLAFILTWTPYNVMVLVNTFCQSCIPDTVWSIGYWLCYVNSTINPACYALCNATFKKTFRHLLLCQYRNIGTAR

As for `CCOc1ccc(S(=O)(=O)Nc2ccccc2C(=O)Nc2ccccc2N2CCOCC2)cc1`, the cell count in assay [1] turned out to be 322. The inhibition was -2.1% (inactive) in assay [1], -24.9% (inactive) in assay [3], 11.5% (inactive) in assay [7] and 25.7% (inactive) in assay [8]. Also, the inhibition of aggregation in assay [2] is 17.2% (inactive). Besides, the nuclei count in assay [2] was 94.9%; in assay [3], 106%. In addition, the fluorescence slope in assay [4] was -0.522 (inactive); in assay [6], 0.00582 (inactive). In addition, in assay [5], the NADPH fluorescence slope is -3.2e-05 (inactive).
In the case of `O=C(c1ccc(Cl)cc1)C1CCN(C(=O)NC2CCCCC2)CC1`, the cell count in assay [1] was 456. The inhibition was -15% (inactive) in assay [1], -37.3% (inactive) in assay [3], 4.14% (inactive) in assay [7] and -12.4% (inactive) in assay [8]. Besides, the inhibition of aggregation in assay [2] was 13.9% (inactive). In addition, the nuclei count in assay [2] was 86.5%; in assay [3], 104%. Also, the fluorescence slope in assay [4] is -0.541 (inactive); in assay [6], 0.00452 (inactive). In addition, in assay [5], the NADPH fluorescence slope was -1.3e-05 (inactive).
For the compound `O=C(Cn1c(=O)[nH]n(-c2ccccc2)c1=O)N1CCCc2ccccc21`, the cell count in assay [1] was 328. Besides, the inhibition in assay [1] was 0% (inactive); in assay [3], -87.1% (inactive); in assay [7] it was 14.4% (inactive); in assay [8] it was 25.6% (inactive). Besides, in assay [2], the inhibition of aggregation was -15.3% (inactive). Also, the nuclei count in assay [2] worked out at 117%; in assay [3], 118%. For the same compound, the fluorescence slope in assay [4] was -0.387 (inactive); in assay [6], 0.00957 (inactive). Besides, the NADPH fluorescence slope in assay [5] was -5.1e-05 (inactive).
In the case of `Cc1ccccc1OCCN1C(=O)NC2(CCc3ccccc32)C1=O` (centres undefined), the cell count in assay [1] worked out at 414. Moreover, the inhibition in assay [1] is -18.4% (inactive); in assay [3], 8.5% (inactive); in assay [7], 12% (inactive); in assay [8], 4.56% (inactive). In addition, the inhibition of aggregation in assay [2] was 8.4% (inactive). Moreover, the nuclei count in assay [2] was 94.7%; in assay [3], 99.4%. Moreover, the fluorescence slope in assay [4] was -0.297 (inactive); in assay [6], 0.00542 (inactive). Moreover, in assay [5], the NADPH fluorescence slope is -1.6e-05 (inactive).
Consider `Cc1ccc(CNC(=O)C2CCCN(S(=O)(=O)c3cccnc3)C2)cc1` (centres undefined), for which, in assay [1], the cell count turned out to be 313. The inhibition in assay [1] is -3.9% (inactive); in assay [3], -250% (inactive); in assay [7], -3.78% (inactive); in assay [8], -7.01% (inactive). Further, the inhibition of aggregation in assay [2] is -2.8% (inactive). For the same compound, the nuclei count in assay [2] was 89.2%; in assay [3] it was 88.5%. Moreover, the fluorescence slope in assay [4] is -0.573 (inactive); in assay [6], 0.00508 (inactive). Moreover, the NADPH fluorescence slope in assay [5] is 2.7e-05 (inactive).
Take `CCOC(=O)CSc1nnc(CNC(=O)c2ccc(OC)c(OC)c2)n1C`: the cell count in assay [1] stood at 375. The inhibition is -8.2% (inactive) in assay [1], -73% (inactive) in assay [3], 4.54% (inactive) in assay [7] and 21.4% (inactive) in assay [8]. The inhibition of aggregation in assay [2] is -1.1% (inactive). For the same compound, the nuclei count in assay [2] stood at 82%; in assay [3] it was 128%. The fluorescence slope was -0.578 (inactive) in assay [4] and 0.00863 (inactive) in assay [6]. Also, in assay [5], the NADPH fluorescence slope was -2.7e-05 (inactive).
On to `COc1cc(C(=O)N2CCC(c3nc(-c4cccnc4)no3)CC2)cc(OC)c1OC`, for which the cell count in assay [1] is 651. The inhibition is -29.6% (inactive) in assay [1], -33.4% (inactive) in assay [3], 5.18% (inactive) in assay [7] and 24.5% (inactive) in assay [8]. The inhibition of aggregation in assay [2] was 2.1% (inactive). The nuclei count in assay [2] was 110%; in assay [3] it was 102%. Besides, the fluorescence slope in assay [4] is -0.28 (inactive); in assay [6] it was 0.00617 (inactive). In assay [5], the NADPH fluorescence slope was -1.2e-05 (inactive).
As to `O=S(=O)(NCC1CCCO1)c1ccc(S(=O)(=O)N2CCc3ccccc3C2)cc1` (centres undefined), in assay [1], the cell count is 685. Further, the inhibition in assay [1] was -4.3% (inactive); in assay [3], -132% (inactive); in assay [7], 19.5% (inactive); in assay [8], 19.5% (inactive). For the same compound, the inhibition of aggregation in assay [2] was -21.6% (inactive). For the same compound, the nuclei count in assay [2] stood at 97.8%; in assay [3], 140%. In addition, the figures for the fluorescence slope in assay [4] and in assay [6] were -0.525 (inactive) and 0.00466 (inactive), respectively. For the same compound, the NADPH fluorescence slope in assay [5] is -3.8e-05 (inactive).
For the compound `Cc1ccc(OCC(=O)NCCN2CCCC2)cc1`, the cell count in assay [1] was found to be 424. In addition, the inhibition is 0% (inactive) in assay [1], -65.5% (inactive) in assay [3], 15.6% (inactive) in assay [7] and 28% (inactive) in assay [8]. The inhibition of aggregation in assay [2] is 5% (inactive). For the same compound, the figures for the nuclei count in assay [2] and in assay [3] were 101% and 102%, respectively. Moreover, the fluorescence slope in assay [4] is -0.404 (inactive); in assay [6], 0.00568 (inactive). Further, in assay [5], the NADPH fluorescence slope is -0.000132 (inactive).
In the case of `Cc1ccccc1C(=O)NC1CCN(CC(=O)Nc2nccs2)CC1`, the cell count in assay [1] came to 608. Besides, the inhibition in assay [1] was -39.8% (inactive); in assay [3], -37.1% (inactive); in assay [7], 9.51% (inactive); in assay [8] it was 14.2% (inactive). Moreover, the inhibition of aggregation in assay [2] was 8.2% (inactive). The nuclei count in assay [2] came to 111%; in assay [3] it was 109%. The values for the fluorescence slope in assay [4] and in assay [6] were -0.476 (inactive) and 0.00698 (inactive), respectively. Besides, the NADPH fluorescence slope in assay [5] is 7.7e-05 (inactive).
For `O=C(CSc1ncnc2ccccc12)N1CCN(c2ccccc2)CC1`, the cell count in assay [1] stood at 567. Besides, the inhibition in assay [1] is -10.9% (inactive); in assay [3], 9.1% (inactive); in assay [7], 1.94% (inactive); in assay [8], 15.7% (inactive). In addition, the inhibition of aggregation in assay [2] is 10.5% (inactive). For the same compound, the nuclei count in assay [2] worked out at 99.4%; in assay [3], 108%. Further, the results for the fluorescence slope in assay [4] and in assay [6] were -0.47 (inactive) and 0.00572 (inactive), respectively. In addition, in assay [5], the NADPH fluorescence slope is 3.6e-05 (inactive).
As for `Cc1cc(Cl)c(S(=O)(=O)NC2CCCCC2)cc1OCC(=O)Nc1nncs1`, in assay [1], the cell count was 308. Also, the inhibition was -21.3% (inactive) in assay [1], -32.9% (inactive) in assay [3], 13.4% (inactive) in assay [7] and 0.658% (inactive) in assay [8]. The inhibition of aggregation in assay [2] was -4.2% (inactive). Also, the nuclei count in assay [2] came to 107%; in assay [3], 118%. The results for the fluorescence slope in assay [4] and in assay [6] were -0.506 (inactive) and 0.00536 (inactive), respectively. Further, the NADPH fluorescence slope in assay [5] is -3.4e-05 (inactive).
`C=CCC(Nc1ccco1)c1ccccc1` (centres undefined): in assay [1], the cell count was 393. Also, the inhibition is 2.5% (inactive) in assay [1], -17.9% (inactive) in assay [3], 19% (inactive) in assay [7] and 19.6% (inactive) in assay [8]. The inhibition of aggregation in assay [2] is 3.4% (inactive). The nuclei count in assay [2] stood at 112%; in assay [3] it was 114%. For the same compound, the fluorescence slope in assay [4] was -0.498 (inactive); in assay [6] it was 0.00454 (inactive). The NADPH fluorescence slope in assay [5] is -2.9e-05 (inactive).
As for `CC1(C)CC(=O)C(C=NCCO)=C(O)C1`, the cell count in assay [1] was 416. Also, the inhibition is -1.8% (inactive) in assay [1], -45.4% (inactive) in assay [3], 21.7% (inactive) in assay [7] and -0.595% (inactive) in assay [8]. Further, in assay [2], the inhibition of aggregation was 57% (active). The nuclei count in assay [2] came to 23.4%; in assay [3], 123%. Also, the fluorescence slope in assay [4] was -0.243 (inactive); in assay [6], 0.00793 (inactive). Also, in assay [5], the NADPH fluorescence slope is -2.1e-05 (inactive).
